Measured values: ChEMBL document CHEMBL5678815 (Clin Cancer Res, 2017)
Active and inactive are the calls of the source. No cut-off for these calls is given here.

What was measured:
[1] = biological target: Hepatocyte growth factor receptor (Homo sapiens) (UniProt P08581); experiment: Inhibition of human MET assessed as remaining activity at 1 uM by ATP-competition binding assay relative to control
Summary of the method: (§1)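 Single-point profiling at 1μM in an ATP-site-dependent competition binding assay across a panel of 395 human kinases, including mutant forms. The read-out is kinase binding signal in the presence of test agent, expressed as inhibition relative to the control signal. This screen assessed noncovalent binding interactions.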

[2] = biological target: Death-associated protein kinase 2 (Homo sapiens) (UniProt Q9UIK4); experiment: Inhibition of human DAPK2 assessed as remaining activity at 1 uM by ATP-competition binding assay relative to control
Summary of the method: (§2)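 KINOMEscan ATP-site-dependent competition binding panel of 395 human kinases, with compound tested at 1 μM. Binding is reported as remaining signal relative to control.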

CLL mononuclear cell = experiment: Antileukemic activity against human CLL mononuclear cells xenografted NSG mouse assessed as reduction in ki67 cells at 0.3 mg/ml preadministered with compound via drinking water and measured after 3 weeks by flow cytometry analysis; type: functional, cell-based
Summary of the method: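 Primary CLL patient mononuclear cells (1 × 10^8 per mouse) engrafted into NSG mice on day 0 after busulfan priming on day −1. Vehicle or drug was given in drinking water from day −1. Mice were killed 3 weeks after engraftment; spleens homogenized, filtered and RBC-lysed; whole blood collected. Six patients, 2–5 mice per patient; paired t-test per patient.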

[3] = biological target: Serine/threonine-protein kinase MAK (Homo sapiens) (UniProt P20794); experiment: Inhibition of human MAK assessed as remaining activity at 1 uM by ATP-competition binding assay relative to control; summary of the method: as §1
[4] = biological target: Serine/threonine-protein kinase PAK 6 (Homo sapiens) (UniProt Q9NQU5); experiment: Inhibition of human PAK6 assessed as remaining activity at 1 uM by ATP-competition binding assay relative to control; summary of the method: as §1
[5] = biological target: Calcium/calmodulin-dependent protein kinase type II subunit alpha (Homo sapiens) (UniProt Q9UQM7); experiment: Inhibition of human CAMK2A assessed as remaining activity at 1 uM by ATP-competition binding assay relative to control; summary of the method: as §2
[6] = biological target: Tyrosine-protein kinase Srms (Homo sapiens) (UniProt Q9H3Y6); experiment: Inhibition of human SRMS assessed as remaining activity at 1 uM by ATP-competition binding assay relative to control
Summary of the method: (§3)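 Single-concentration (1 μM) screen in an ATP-site-dependent competition binding assay (KINOMEscan, outsourced) covering 395 human kinases, mutants included. Non-covalent binding was read as the remaining signal relative to the control signal.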

[7] = biological target: Dual specificity tyrosine-phosphorylation-regulated kinase 1B (Homo sapiens) (UniProt Q9Y463); experiment: Inhibition of human DYRK1B assessed as remaining activity at 1 uM by ATP-competition binding assay relative to control; summary of the method: as §2
[8] = biological target: Serine/threonine-protein kinase MARK2 (Homo sapiens) (UniProt Q7KZI7); experiment: Inhibition of human MARK2 assessed as remaining activity at 1 uM by ATP-competition binding assay relative to control; summary of the method: as §1
[9] = biological target: Serine/threonine-protein kinase 17A (Homo sapiens) (UniProt Q9UEE5); experiment: Inhibition of human DRAK1 assessed as remaining activity at 1 uM by ATP-competition binding assay relative to control; summary of the method: as §2
[10] = biological target: Mitogen-activated protein kinase 13 (Homo sapiens) (UniProt O15264); experiment: Inhibition of human P38delta assessed as remaining activity at 1 uM by ATP-competition binding assay relative to control; summary of the method: as §1
[11] = biological target: Serine/threonine-protein kinase 35 (Homo sapiens) (UniProt Q8TDR2); experiment: Inhibition of human STK35 assessed as remaining activity at 1 uM by ATP-competition binding assay relative to control; summary of the method: as §3
[12] = biological target: cGMP-dependent protein kinase 1 (Homo sapiens) (UniProt Q13976); experiment: Inhibition of human PRKG1 assessed as remaining activity at 1 uM by ATP-competition binding assay relative to control; summary of the method: as §3
[13] = biological target: Casein kinase II subunit alpha (Homo sapiens) (UniProt P68400); experiment: Inhibition of human CSNK2A1 assessed as remaining activity at 1 uM by ATP-competition binding assay relative to control; summary of the method: as §2
[14] = biological target: Tyrosine-protein kinase receptor Tie-1 (Homo sapiens) (UniProt P35590); experiment: Inhibition of human TIE1 assessed as remaining activity at 1 uM by ATP-competition binding assay relative to control; summary of the method: as §3
[15] = biological target: Tyrosine-protein kinase JAK2 (Homo sapiens) (UniProt O60674); experiment: Inhibition of human JAK2 JH1 domain assessed as remaining activity at 1 uM by ATP-competition binding assay relative to control
Summary of the method: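 Compound at 1μM was screened in an ATP-site-dependent competition binding assay (KINOMEscan) against a 395-kinase human panel. Signal was expressed relative to control.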

[16] = biological target: Ephrin type-A receptor 2 (Homo sapiens) (UniProt P29317); experiment: Inhibition of human EPHA2 assessed as remaining activity at 1 uM by ATP-competition binding assay relative to control; summary of the method: as §2
[17] = biological target: Atypical kinase COQ8B, mitochondrial (Homo sapiens) (UniProt Q96D53); experiment: Inhibition of human ADCK4 assessed as remaining activity at 1 uM by ATP-competition binding assay relative to control; summary of the method: as §2
[18] = biological target: Casein kinase I isoform gamma-1 (Homo sapiens) (UniProt Q9HCP0); experiment: Inhibition of human CSNK1G1 assessed as remaining activity at 1 uM by ATP-competition binding assay relative to control; summary of the method: as §2
[19] = system: Epidermal growth factor receptor (Homo sapiens), P00533 [UNDEFINED MUTATION]; experiment: Inhibition of human EGFR E746-A750del mutant assessed as remaining activity at 1 uM by ATP-competition binding assay relative to control
Summary of the method: (§4)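 KINOMEscan ATP-site-dependent competition binding assay across a 395-kinase human panel including mutants; compound tested at 1μM; binding expressed relative to control signal.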

[20] = biological target: Tyrosine-protein kinase Tec (Homo sapiens) (UniProt P42680); experiment: Inhibition of human TEC at < 100 nM by ATP-Competition Binding Assay
[21] = biological target: Myosin light chain kinase (Homo sapiens) (UniProt Q32MK0); experiment: Inhibition of human MLCK assessed as remaining activity at 1 uM by ATP-competition binding assay relative to control; summary of the method: as §1
[22] = biological target: Mitogen-activated protein kinase kinase kinase 19 (Homo sapiens) (UniProt Q56UN5); experiment: Inhibition of human YSK4 assessed as remaining activity at 1 uM by ATP-competition binding assay relative to control; summary of the method: as §3
[23] = biological target: Calcium/calmodulin-dependent protein kinase kinase 2 (Homo sapiens) (UniProt Q96RR4); experiment: Inhibition of human CAMKK2 assessed as remaining activity at 1 uM by ATP-competition binding assay relative to control; summary of the method: as §2
[24] = system: Epidermal growth factor receptor (Homo sapiens), P00533 [L858R]; experiment: Inhibition of human EGFR L858R mutant assessed as remaining activity at 1 uM by ATP-competition binding assay relative to control; summary of the method: as §4
[25] = biological target: Receptor-interacting serine/threonine-protein kinase 2 (Homo sapiens) (UniProt O43353); experiment: Inhibition of human RIPK2 assessed as remaining activity at 1 uM by ATP-competition binding assay relative to control; summary of the method: as §3
[26] = biological target: Serine/threonine-protein kinase RIO2 (Homo sapiens) (UniProt Q9BVS4); experiment: Inhibition of human RIOK2 assessed as remaining activity at 1 uM by ATP-competition binding assay relative to control; summary of the method: as §3

Chain of Death-associated protein kinase 2 (Homo sapiens) (Q9UIK4 whole entry, looked up): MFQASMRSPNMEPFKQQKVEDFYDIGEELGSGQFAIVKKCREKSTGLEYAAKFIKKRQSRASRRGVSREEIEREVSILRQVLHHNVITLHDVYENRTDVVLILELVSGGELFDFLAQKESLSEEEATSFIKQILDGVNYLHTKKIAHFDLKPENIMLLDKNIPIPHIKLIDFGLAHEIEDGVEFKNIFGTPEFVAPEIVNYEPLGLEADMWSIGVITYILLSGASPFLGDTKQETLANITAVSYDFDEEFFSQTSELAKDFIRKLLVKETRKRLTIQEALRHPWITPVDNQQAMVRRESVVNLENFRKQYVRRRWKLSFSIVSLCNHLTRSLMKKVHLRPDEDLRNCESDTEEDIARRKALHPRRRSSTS
Chain of Serine/threonine-protein kinase 17A (Homo sapiens) (Q9UEE5 whole entry): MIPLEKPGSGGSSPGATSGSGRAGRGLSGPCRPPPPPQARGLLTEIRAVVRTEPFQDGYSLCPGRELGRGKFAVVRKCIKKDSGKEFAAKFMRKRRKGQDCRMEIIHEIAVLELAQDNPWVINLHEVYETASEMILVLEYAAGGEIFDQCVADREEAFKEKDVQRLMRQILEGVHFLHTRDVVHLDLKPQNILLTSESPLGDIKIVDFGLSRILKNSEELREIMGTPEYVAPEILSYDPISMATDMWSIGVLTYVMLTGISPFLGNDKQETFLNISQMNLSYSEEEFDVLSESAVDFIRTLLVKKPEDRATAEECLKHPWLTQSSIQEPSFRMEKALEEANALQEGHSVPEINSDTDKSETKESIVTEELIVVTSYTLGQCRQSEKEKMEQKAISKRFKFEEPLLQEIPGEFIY
Chain of Serine/threonine-protein kinase 35 (Homo sapiens) (Q8TDR2 whole entry): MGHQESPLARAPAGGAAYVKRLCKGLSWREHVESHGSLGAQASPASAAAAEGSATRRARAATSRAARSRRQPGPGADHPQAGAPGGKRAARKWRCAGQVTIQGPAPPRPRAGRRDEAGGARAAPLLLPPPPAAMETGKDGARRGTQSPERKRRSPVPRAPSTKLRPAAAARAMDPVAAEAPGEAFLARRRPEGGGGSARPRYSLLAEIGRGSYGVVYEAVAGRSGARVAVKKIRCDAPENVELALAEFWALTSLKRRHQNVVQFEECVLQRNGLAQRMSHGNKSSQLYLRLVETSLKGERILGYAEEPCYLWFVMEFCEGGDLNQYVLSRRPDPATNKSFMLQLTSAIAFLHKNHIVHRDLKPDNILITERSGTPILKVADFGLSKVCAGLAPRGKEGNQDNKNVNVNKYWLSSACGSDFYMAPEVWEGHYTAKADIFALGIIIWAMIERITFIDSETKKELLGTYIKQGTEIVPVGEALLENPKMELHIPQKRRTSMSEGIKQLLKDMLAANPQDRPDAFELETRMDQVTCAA
Chain of Serine/threonine-protein kinase MAK (Homo sapiens) (P20794 whole entry): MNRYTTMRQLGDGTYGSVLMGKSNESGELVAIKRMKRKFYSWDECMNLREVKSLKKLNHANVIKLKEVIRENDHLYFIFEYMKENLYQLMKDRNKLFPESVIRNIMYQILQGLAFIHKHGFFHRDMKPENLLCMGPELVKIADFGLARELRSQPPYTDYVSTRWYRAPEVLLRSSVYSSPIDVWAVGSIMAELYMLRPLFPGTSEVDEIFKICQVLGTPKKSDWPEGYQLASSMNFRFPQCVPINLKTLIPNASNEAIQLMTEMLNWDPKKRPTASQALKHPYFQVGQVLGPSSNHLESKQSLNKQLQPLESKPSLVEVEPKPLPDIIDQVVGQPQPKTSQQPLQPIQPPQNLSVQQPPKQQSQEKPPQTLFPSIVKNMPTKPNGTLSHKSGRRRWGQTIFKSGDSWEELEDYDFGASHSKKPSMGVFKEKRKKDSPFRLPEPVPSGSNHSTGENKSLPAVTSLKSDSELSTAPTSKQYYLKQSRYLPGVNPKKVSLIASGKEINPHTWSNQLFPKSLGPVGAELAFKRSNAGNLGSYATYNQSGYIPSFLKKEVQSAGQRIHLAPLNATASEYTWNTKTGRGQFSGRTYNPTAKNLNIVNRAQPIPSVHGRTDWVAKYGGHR
Chain of Tyrosine-protein kinase JAK2 (Homo sapiens) (O60674 whole entry, the tested form may be a part): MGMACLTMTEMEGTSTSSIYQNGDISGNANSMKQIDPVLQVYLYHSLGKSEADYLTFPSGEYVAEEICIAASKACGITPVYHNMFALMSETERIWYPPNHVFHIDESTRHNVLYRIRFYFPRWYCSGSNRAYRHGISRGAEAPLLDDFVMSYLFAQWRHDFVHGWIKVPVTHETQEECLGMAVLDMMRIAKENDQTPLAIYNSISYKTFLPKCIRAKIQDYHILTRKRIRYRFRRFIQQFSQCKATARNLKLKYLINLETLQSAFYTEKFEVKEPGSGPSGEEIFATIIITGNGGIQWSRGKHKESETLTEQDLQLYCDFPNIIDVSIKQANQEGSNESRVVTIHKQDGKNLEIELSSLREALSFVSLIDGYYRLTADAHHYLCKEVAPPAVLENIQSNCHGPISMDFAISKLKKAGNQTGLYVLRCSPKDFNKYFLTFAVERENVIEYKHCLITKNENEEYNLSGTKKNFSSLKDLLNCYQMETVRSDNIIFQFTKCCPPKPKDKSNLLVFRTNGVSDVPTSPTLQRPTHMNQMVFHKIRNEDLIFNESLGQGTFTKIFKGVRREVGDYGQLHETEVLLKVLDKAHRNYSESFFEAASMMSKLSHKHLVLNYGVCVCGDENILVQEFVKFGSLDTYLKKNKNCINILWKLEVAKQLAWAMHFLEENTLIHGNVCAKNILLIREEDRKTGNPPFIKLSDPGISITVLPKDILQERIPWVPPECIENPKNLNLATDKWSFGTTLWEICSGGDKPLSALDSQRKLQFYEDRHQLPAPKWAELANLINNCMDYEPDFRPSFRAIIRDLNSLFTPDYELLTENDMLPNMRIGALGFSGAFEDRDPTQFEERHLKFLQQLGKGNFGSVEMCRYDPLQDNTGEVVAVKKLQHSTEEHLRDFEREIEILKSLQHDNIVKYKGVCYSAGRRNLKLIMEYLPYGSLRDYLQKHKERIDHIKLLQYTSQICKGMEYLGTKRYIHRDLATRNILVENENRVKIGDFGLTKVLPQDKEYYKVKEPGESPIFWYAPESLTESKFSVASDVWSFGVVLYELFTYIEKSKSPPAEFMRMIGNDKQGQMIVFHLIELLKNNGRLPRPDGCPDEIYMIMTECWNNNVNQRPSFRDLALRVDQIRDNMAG
Chain of Mitogen-activated protein kinase kinase kinase 19 (Homo sapiens) (Q56UN5 whole entry): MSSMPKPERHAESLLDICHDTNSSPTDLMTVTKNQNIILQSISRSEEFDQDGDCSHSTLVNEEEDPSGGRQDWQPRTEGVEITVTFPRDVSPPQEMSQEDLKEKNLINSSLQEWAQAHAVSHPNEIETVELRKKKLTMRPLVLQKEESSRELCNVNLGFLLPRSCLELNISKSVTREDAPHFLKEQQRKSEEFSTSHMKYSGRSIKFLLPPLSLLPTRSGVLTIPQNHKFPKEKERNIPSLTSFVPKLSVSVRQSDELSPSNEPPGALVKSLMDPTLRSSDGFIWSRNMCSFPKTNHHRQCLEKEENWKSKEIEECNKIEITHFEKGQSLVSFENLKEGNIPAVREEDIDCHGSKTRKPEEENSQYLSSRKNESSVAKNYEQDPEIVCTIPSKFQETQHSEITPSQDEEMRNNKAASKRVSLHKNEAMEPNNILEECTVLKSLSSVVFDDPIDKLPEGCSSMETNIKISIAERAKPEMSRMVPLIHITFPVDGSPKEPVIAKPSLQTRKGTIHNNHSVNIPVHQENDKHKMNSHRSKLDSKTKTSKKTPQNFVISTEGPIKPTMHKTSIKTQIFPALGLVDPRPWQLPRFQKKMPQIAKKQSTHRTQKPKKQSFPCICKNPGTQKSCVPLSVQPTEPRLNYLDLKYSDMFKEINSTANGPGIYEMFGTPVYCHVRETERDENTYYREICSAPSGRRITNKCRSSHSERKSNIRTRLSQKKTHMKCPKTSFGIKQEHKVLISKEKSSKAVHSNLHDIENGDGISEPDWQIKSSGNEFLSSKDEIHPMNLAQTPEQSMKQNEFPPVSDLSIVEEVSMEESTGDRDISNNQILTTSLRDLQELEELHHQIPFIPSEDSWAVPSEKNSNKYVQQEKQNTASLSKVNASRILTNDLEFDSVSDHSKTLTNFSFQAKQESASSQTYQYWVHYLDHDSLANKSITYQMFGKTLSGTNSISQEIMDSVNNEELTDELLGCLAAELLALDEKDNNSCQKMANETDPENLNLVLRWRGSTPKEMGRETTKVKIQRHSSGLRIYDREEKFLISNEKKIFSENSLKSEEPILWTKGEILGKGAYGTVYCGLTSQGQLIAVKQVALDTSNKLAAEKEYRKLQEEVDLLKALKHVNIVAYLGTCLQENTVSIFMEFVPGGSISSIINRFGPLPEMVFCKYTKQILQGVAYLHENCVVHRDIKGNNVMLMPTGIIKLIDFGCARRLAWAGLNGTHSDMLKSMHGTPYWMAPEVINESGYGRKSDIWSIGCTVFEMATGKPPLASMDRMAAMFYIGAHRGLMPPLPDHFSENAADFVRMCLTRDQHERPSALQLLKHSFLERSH
Chain of Calcium/calmodulin-dependent protein kinase type II subunit alpha (Homo sapiens) (Q9UQM7 whole entry): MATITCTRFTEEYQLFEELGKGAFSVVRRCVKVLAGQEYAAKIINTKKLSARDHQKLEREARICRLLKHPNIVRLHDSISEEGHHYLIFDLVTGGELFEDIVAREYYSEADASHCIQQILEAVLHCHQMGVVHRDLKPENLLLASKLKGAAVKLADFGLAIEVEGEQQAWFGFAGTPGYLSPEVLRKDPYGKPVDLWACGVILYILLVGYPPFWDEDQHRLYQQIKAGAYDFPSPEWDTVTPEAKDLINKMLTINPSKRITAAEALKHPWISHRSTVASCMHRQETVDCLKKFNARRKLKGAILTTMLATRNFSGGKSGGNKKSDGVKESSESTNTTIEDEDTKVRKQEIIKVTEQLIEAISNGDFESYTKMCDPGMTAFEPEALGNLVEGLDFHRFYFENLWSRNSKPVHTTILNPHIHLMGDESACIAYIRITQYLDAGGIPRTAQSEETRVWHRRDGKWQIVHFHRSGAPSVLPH

## CC#CC(=O)N1CCC[C@H]1c1nc(-c2ccc(C(=O)Nc3ccccn3)cc2)c2c(N)nccn12 [ACALABRUTINIB]
[1]
  Activity: 91%
[2]
  Activity: 80%
CLL mononuclear cell
  Activity: Active
[3]
  Activity: 90%
[4]
  Activity: 94%
[5]
  Activity: 90%
[6]
  Activity: 67%
[7]
  Activity: 93%
[8]
  Activity: 59%
[9]
  Activity: 87%
[10]
  Activity: 57%
[11]
  Activity: 100%
[12]
  Activity: 70%
[13]
  Activity: 54%
[14]
  Activity: 89%
[15]
  Activity: 81%
[16]
  Activity: 91%
[17]
  Activity: 88%
[18]
  Activity: 78%
[19]
  Activity: 85%
[20]
  inhibition: Active
[21]
  Activity: 99%
[22]
  Activity: 90%
[23]
  Activity: 93%
[24]
  Activity: 94%
[25]
  Activity: 60%
[26]
  Activity: 80%
